Article PMC11977460 (European Heart Journal Open, 2025)

Assays:
[1] = system: high-fat/streptozotocin-induced Type 2 diabetic (T2D) rats; experiment: Blood glucose and physiological parameters; assay type: in vivo, rat; conditions: for food intake / urine output / water intake / body weight: T2D animals, Supplementary Figures S1 and S2; for food intake / urine output / water intake: 24 h metabolic cages; for fasting plasma glucose at Week 6: first set, untreated T2D rose further to ≈500 mg·dL−1 at Week 6
In short: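 Male Wistar rats, 12 months old, 450 ± 25 g. Type 2 diabetes induced by a 60% kcal lard diet for 4 weeks, then three i.p. STZ doses of 40 mg·kg−1 (citrate, pH 4.5) on consecutive days; shams received citrate. Tail glucose was read by glucometer in conscious restrained rats after a 12-h fast. Treatment ran 6 weeks; rats were held singly in metabolic cages for 24 h before the end.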

[2] = system: SMAD2/3, NFATc3, ERK1/2, JNK, PKG/VASP in T2D rat hearts; assay type: in vivo; conditions: for cardiac cGMP-dependent pathway PKG/VASP (VASP phosphorylation): western blot, T2D lowered VASP phosphorylation by ≈60%
In short: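 Ventricles came from diabetic rats after 6 weeks of peptide infusion (2 pmol·kg−1·min−1) or sacubitril in drinking water (18 mg·kg−1·day−1). Tissue was lysed in RIPA with protease and phosphatase inhibitors and protein assayed by Bradford. Western blots: 12% SDS-PAGE, PVDF, 5% BSA block, primaries overnight at 4°C, GAPDH reference, three blots per condition. Antibody arrays: 5 µg protein dot-blotted onto PVDF, then probed with GAPDH as internal control.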

[3] = system: ANP/cGMP concentrations in T2D rats; experiment: Cardiac and plasma ANP/cGMP measurement by ELISA; assay type: in vivo, rat; conditions: for increase in cardiac cGMP levels vs. T2D: acetylated samples, T2D tended to decrease ≈50%, n = 4-6; for increase in ANP plasma concentration: non-significant for MANP, P = 0.0967
[4] = system: cultured rat cardiac fibroblasts; experiment: Western blots of SMAD2/3 and PKG/VASP in high-glucose-treated fibroblasts; assay type: cell-based; conditions: high glucose 24 h with 100 pM peptide, western blot; for decrease in SMAD2 phosphorylation levels: n = 3; for activation of PKG/VASP pathway (VASP phosphorylation at serine 239): n = 5
In short: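 Day-5 cultures of rat ventricular fibroblasts were given high glucose for 24 h, with or without peptide at 100 pM. Cells were lysed in RIPA with protease and phosphatase inhibitors, and proteins were separated by 12% SDS-PAGE and blotted to PVDF. Membranes were blocked in 5% BSA and probed overnight at 4°C, with GAPDH as housekeeper. Blots came from three or five independent cultures.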

mongrel dogs = mongrel dogs following peptide administration; cited from earlier work
[5] = system: cultured rat cardiac fibroblasts; experiment: Sircol collagen secretion assay on cell supernatants; assay type: cell-based; conditions: 100 pM, 24 h, n = 6 independent cultures
In short: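 Rat ventricular fibroblasts, isolated by collagenase digestion, were adhesion-selected and cultured 5 days in DMEM with 10% FBS. They were then exposed to peptide at 100 pM for 24 h. Culture supernatants were used directly in the Sircol dye-binding assay, with pellets rinsed and dissolved in alkali reagent; collagen was read against standards. Six independent cultures were run.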

[6] = system: myocardial fibrosis in T2D rat hearts; experiment: Myocardial fibrosis histology and immunofluorescence; assay type: in vivo; conditions: first set, 2 pmol·kg−1·min−1 s.c., 6 weeks; for decrease in WGA staining (extracellular matrix): n = 5-6; for decrease in Masson's trichrome staining: n = 6
[7] = system: cultured rat cardiac fibroblasts; experiment: MTT proliferation assay; assay type: cell-based; conditions: 100 pM, 24 h, n = 6 independent cultures
In short: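 Ventricular fibroblasts came from normal Wistar rats by collagenase type V digestion and differential centrifugation, then were selected by 2-h adhesion in DMEM with 10% heat-inactivated FBS. On day 5 of culture, cells were exposed to peptide at 100 pM for 24 h. MTT (0.5 mg·mL−1 in Tyrode) was added for 1 h at 37°C and formazan dissolved in DMSO for absorbance reading. Six independent cultures were run.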

[8] = target: insulin-degrading enzyme (IDE); conditions: relative to ANP; cited from earlier work
neprilysin (NEP) = conditions: cited from earlier work
[9] = system: cardiac collagen in T2D rat hearts; assay type: in vivo; conditions: first set; Sircol assay; 2 pmol·kg−1·min−1 s.c., 6 weeks; n = 5-6
In short: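 Ventricular tissue came from diabetic rats after 6 weeks of pump-delivered peptide at 2 pmol·kg−1·min−1. Tissue was homogenized in acid-pepsin and reacted with Sircol dye. Collagen-dye pellets were spun down, rinsed with acetic acid and dissolved in alkali reagent. Soluble collagen was read as absorbance at 550 nm against standards.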

[10] = regulated by clearance receptor (NPR-C) and peptidases; cited from earlier work
[11] = first set, ELISA on ventricular tissue, 2 pmol·kg−1·min−1 s.c., 6 weeks, n = 6

Molecule | food intake [1] | urine output [1] | water intake [1] | body weight [1] | increase in cardiac ANP levels vs. T2D ([3]; second set, ELISA, n = 5-7) | fasting plasma glucose at Week 6 ([1]; T2D rats) | cardiac cGMP-dependent pathway PKG/VASP (VASP phosphorylation) ([2]; first set, n = 3) | decrease in SMAD2 phosphorylation levels [4] | activation of PKG/VASP pathway (VASP phosphorylation at serine 239) [4] | increase in cardiac ANP levels vs. T2D [3, 11] | increase in cardiac cGMP levels vs. T2D ([3]; first set, ELISA) | increase in ANP plasma concentration ([3]; first set, ELISA, n = 6) | increase in plasma ANP (mongrel dogs) [fold] | increase in plasma cGMP (mongrel dogs) [fold] | decrease in collagen secretion [5] | decrease in WGA staining (extracellular matrix) [6] | decrease in Masson's trichrome staining [6] | decrease in fibroblast proliferation [7] | half-life [10] [min] | other results
CCOC(=O)[C@H](C)C[C@@H](Cc1ccc(-c2ccccc2)cc1)NC(=O)CCC(=O)O [SACU, Sacubitril sodium] | reduced | reduced | reduced | without affecting the body weight | ≈ 50% |  |  |  |  |  |  |  |  |  |  |  |  |  |  | metabolic profile (blood glucose) ([1]; second set, T2D rats, SACU 18 mg·kg−1·day−1 in drinking water): same metabolic profiles as their counterparts; level of ERK1/2 phosphorylation relative to GAPDH ([2]; second set, antibody array, n = 4): decreased
M-atrial natriuretic peptide [MANP] | reduced | reduced | reduced | without affecting the body weight |  | remained unchanged | restored this pathway | ≈ 55% | ≈ 2.3 fold | ≈ 2 fold | ≈ 5 fold | ≈ 20% | ~1.5 | ~1.5 | ≈ 30% | ≈ 75% | ≈ 80% | ≈ 20% |  | cardiac NFATc3 activation (phosphorylated inactivated protein levels) ([2]; first set, antibody array vs T2D controls, n = 4): significantly reduced NFATc3 activation; cardiac ERK1/2 activation (pERK/ERK) ([2]; first set, antibody array, T2D hearts, n = 4): markedly attenuated; lower SMAD3 phosphorylation levels compared with T2D animals ([2]; first set, cardiac tissue western blot, 2 pmol·kg−1·min−1 s.c., 6 weeks, n = 3): ≈ 55%; IC50 with insulin-degrading enzyme (IDE), higher than ANP [8]: 30 fold; resistance to NEP degradation (neprilysin (NEP)): resistant to NEP degradation
atrial natriuretic peptide [ANP] | reduced | reduced | reduced | without affecting the body weight | no noticeable effect | remained unchanged | restored this pathway | ≈ 55% | ≈ 2.3 fold | no noticeable effect | attenuated | no noticeable effect | ~1.5 | ~1.5 | ≈ 30% | ≈ 50% | ≈ 50% | ≈ 20% | 3 | plasma ANP levels ([3]; second set, ELISA, n = 5-7): no noticeable effect; increase in cardiac soluble collagen [9]: ≈ 25%
brain natriuretic peptide [BNP] |  |  |  |  |  |  |  |  |  |  |  |  |  |  |  |  |  |  | 20 | 
